In ChEMBL document CHEMBL1212894, “Non-peptide macrocyclic histone deacetylase inhibitors derived from tricyclic ketolide skeleton” (J Med Chem, 2010):
≈ marks a conversion by molar mass, not a printed value. Calls of active or inactive are those of the source. No cut-off for these calls is given here.

Key:
[1] = molecular target: T1, Protein deacetylase HDAC6 (Homo sapiens, UniProt Q9UBN7); assay: Inhibition of HDAC6
T1 sequence (Q9UBN7 whole entry): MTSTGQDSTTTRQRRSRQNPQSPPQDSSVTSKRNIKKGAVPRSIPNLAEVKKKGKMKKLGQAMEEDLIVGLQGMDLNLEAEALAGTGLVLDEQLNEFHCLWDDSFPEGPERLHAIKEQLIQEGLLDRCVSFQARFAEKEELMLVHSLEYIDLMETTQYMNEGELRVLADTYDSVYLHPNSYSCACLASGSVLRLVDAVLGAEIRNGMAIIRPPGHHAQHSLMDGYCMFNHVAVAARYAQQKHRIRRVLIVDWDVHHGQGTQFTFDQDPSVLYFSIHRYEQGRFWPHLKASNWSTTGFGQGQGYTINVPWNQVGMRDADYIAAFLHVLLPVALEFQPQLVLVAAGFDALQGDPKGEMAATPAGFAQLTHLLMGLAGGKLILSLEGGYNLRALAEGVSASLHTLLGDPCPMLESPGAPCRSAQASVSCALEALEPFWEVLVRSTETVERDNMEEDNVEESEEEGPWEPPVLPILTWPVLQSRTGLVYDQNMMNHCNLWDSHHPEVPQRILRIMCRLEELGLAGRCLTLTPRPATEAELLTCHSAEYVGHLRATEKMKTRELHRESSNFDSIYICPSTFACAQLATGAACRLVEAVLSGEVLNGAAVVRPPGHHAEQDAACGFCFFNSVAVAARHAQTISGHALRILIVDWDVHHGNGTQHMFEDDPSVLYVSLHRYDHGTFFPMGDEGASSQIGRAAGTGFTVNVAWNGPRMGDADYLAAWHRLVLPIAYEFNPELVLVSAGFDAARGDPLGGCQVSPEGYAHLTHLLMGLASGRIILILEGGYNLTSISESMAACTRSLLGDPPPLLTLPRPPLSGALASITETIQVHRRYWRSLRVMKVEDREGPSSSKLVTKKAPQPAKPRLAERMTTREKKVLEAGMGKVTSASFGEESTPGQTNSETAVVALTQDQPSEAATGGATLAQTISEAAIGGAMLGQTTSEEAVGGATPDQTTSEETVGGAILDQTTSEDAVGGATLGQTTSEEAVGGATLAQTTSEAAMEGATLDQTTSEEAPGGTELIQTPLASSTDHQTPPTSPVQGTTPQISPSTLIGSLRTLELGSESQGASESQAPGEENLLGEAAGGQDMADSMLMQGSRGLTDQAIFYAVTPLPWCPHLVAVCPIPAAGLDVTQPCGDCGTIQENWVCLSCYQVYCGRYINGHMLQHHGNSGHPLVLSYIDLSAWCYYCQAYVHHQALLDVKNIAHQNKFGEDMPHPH

Histone deacetylase 8 = molecular target: T2, Histone deacetylase 8 (Homo sapiens, UniProt Q9BY41); assay: Inhibition of HDAC8
T2 sequence (Q9BY41 whole entry): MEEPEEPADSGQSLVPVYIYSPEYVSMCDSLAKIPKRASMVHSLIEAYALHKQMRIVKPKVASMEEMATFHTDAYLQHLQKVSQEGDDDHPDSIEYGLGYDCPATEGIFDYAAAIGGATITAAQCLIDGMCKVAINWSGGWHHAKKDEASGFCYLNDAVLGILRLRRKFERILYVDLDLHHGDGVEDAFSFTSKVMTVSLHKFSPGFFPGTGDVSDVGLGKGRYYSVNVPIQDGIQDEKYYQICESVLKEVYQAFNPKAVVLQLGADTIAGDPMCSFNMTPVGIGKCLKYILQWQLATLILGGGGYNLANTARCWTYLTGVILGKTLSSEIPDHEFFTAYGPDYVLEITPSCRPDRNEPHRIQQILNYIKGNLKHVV

MCF7 = assay: Antiproliferative activity against human MCF7 cells after 72 hrs by MTS assay; format: functional
How it was run: (§1)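 Cells kept at 37 °C, 5% CO₂ in recommended media; seeded in 96-well plates the day before, grown at least 24 h, then dosed 72 h with compounds diluted from 1000X DMSO stocks to give 0.1% DMSO final. MTS reagent added for 2 h; absorbance read at 490 nm; EC50 is concentration giving 50% loss of viability.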

Leishmania donovani [2] = assay: Antileishmanial activity against Leishmania donovani promastigotes after 72 hrs by alamar blue assay; format: functional, organism-based
Histone deacetylase [3] = assay: Inhibition of HDAC in human HeLa cell nuclear extracts; format: protein assay
Plasmodium falciparum [4] = assay: Antimalarial activity against Plasmodium falciparum W2 after 72 hrs by alamar blue assay; format: functional, organism-based; details: W2, 72 h
[5] = Selectivity ratio IC50 for HDAC8 to IC50 for HDAC in human HeLa cells nuclear extract; format: cell-based; set-up: reference not given here
A549 = assay: Antiproliferative activity against human A549 cells after 72 hrs by MTS assay; format: functional; how it was run: as §1
[6] = Selectivity index, ratio of IC50 for african green monkey (Cercopithecus aethiops) Vero cells to IC50 for Plasmodium falciparum D6
[7] = Selectivity index, ratio of IC50 for african green monkey (Cercopithecus aethiops) Vero cells to IC50 for Plasmodium falciparum W2
DU-145 = assay: Antiproliferative activity against human DU145 cells after 72 hrs by MTS assay; format: functional; how it was run: as §1
[8] = Antiproliferative activity against human Hs1.Lu cells after 72 hrs by MTS assay; format: cell-based
Plasmodium falciparum [9] = assay: Antimalarial activity against Plasmodium falciparum D6 after 72 hrs by alamar blue assay; format: functional, organism-based; details: D6, 72 h
Histone deacetylase [10] = molecular target: T3, Histone deacetylase (Plasmodium falciparum, UniProt Q9XYC7); assay: Inhibition of Plasmodium falciparum HDAC1
T3 sequence (Q9XYC7 whole entry): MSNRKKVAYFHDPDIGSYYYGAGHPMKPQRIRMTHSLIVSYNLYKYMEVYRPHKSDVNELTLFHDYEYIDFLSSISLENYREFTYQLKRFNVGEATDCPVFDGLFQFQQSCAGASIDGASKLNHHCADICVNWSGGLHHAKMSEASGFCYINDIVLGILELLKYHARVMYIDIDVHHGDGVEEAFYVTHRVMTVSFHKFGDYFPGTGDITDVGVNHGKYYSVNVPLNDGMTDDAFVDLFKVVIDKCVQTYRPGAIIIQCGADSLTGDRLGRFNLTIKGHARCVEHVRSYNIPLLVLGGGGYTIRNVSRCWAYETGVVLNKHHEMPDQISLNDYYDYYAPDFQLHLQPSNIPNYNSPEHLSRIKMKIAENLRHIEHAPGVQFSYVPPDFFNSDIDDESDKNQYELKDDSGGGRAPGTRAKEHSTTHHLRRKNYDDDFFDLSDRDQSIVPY

Leishmania donovani [11] = tested on: Leishmania donovani
[12] = Leishmania donovani, 72 h, read-out: IC50

IC50 [1] [nM] | IC50 (Histone deacetylase 8) [nM] | IC50 (Histone deacetylase [3]) [nM] | IC50 (Histone deacetylase [10]) [nM] | IC90 (Leishmania donovani [11]) | Structure (SMILES) | Activity (MCF7) [µM] | IC90 (Leishmania donovani [2]; Leishmania donovani, 72 h) [µg/mL] | IC50 (Leishmania donovani [2]; [12]) [µg/mL] | IC50 (Plasmodium falciparum [4]) [µg/mL] | Ratio IC50 [5] | Activity (A549) [µM] | selectivity ratio ([6]; Vero cells) | selectivity ratio ([7]; Vero cells) | Activity (DU-145) [µM] | Activity [8] [µM] | IC50 (Plasmodium falciparum [9]) [µg/mL] | IC50 (Leishmania donovani [2]) | selectivity ratio ([6]; vero) | selectivity ratio ([7]; vero)
1920 | 2860 | 163.6 | 290 | – | CC[C@H]1OC(=O)[C@H](C)C(=O)[C@H](C)[C@@H](O[C@@H]2O[C@H](C)C[C@H](N(C)Cc3ccc(-c4cn(CCCCCCCCC(=O)NO)nn4)cc3)[C@H]2O)[C@](C)(OC)C[C@@H](C)C2=NCCN3C(=O)O[C@@]1(C)[C@H]3[C@H]2C | 2.56 | 32.3 (≈ 33.9 µM) | 14.9 (≈ 15.6 µM) | 1.38 (≈ 1.45 µM) | 17.5 | 2.48 | > 3.7 | > 3.5 | 3.89 | > 10 | 1.3 (≈ 1.36 µM) | – | – | –
– | – | – | – | – | C[C@@H]1CC[C@H]2[C@@H](C)C(=O)O[C@@H]3O[C@@]4(C)CC[C@@H]1[C@]32OO4 [ARTEMISININ] | – | – | – | – | – | – | – | – | – | – | 0.0066 (≈ 0.0234 µM) | – | – | –
729 | 545 | 1.03 | 10 | inactive | CC[C@H]1OC(=O)[C@H](C)C(=O)[C@H](C)[C@@H](O[C@@H]2O[C@H](C)C[C@H](N(C)Cc3ccc(-c4cn(CCCCCCC(=O)NO)nn4)cc3)[C@H]2O)[C@](C)(OC)C[C@@H](C)C2=NCCN3C(=O)O[C@@]1(C)[C@H]3[C@H]2C | 0.75 | – | – | 0.133 (≈ 0.144 µM) | 529 | 0.66 | – | – | 0.82 | > 10 | 0.137 (≈ 0.148 µM) | Not Active | > 35 | > 36
– | – | – | – | – | N=C(N)c1ccc(OCCCCCOc2ccc(C(=N)N)cc2)cc1 [PENTAMIDINE] | – | 2.45 (≈ 7.2 µM) | 1.17 (≈ 3.44 µM) | – | – | – | – | – | – | – | – | – | – | –
– | – | – | – | – | C[C@@H]1[C@H](O)[C@@H](C)/C=C/C=C/C=C/C=C/C=C/C=C/C=C/[C@H](O[C@@H]2O[C@H](C)[C@@H](O)[C@H](N)[C@@H]2O)C[C@@H]2O[C@](O)(C[C@@H](O)C[C@@H](O)[C@H](O)CC[C@@H](O)C[C@@H](O)CC(=O)O[C@H]1C)C[C@H](O)[C@H]2C(=O)O [AMPHOTERICIN B] | – | 0.395 (≈ 0.427 µM) | 0.079 (≈ 0.0855 µM) | – | – | – | – | – | – | – | – | – | – | –
1180 | 796 | 7.77 | 36 | inactive | CC[C@H]1OC(=O)[C@H](C)C(=O)[C@H](C)[C@@H](O[C@@H]2O[C@H](C)C[C@H](N(C)Cc3ccc(-c4cn(CCCCCC(=O)NO)nn4)cc3)[C@H]2O)[C@](C)(OC)C[C@@H](C)C2=NCCN3C(=O)O[C@@]1(C)[C@H]3[C@H]2C | 1.26 | – | – | 1.79 (≈ 1.97 µM) | 102 | 1.17 | – | – | 1.64 | > 10 | 0.897 (≈ 0.986 µM) | Not Active | > 5.3 | > 2.68
3200 | 4560 | 208.2 | 304 | – | CC[C@H]1OC(=O)[C@H](C)C(=O)[C@H](C)[C@@H](O[C@@H]2O[C@H](C)C[C@H](N(C)Cc3ccc(-c4cn(CCCCCCCCCC(=O)NO)nn4)cc3)[C@H]2O)[C@](C)(OC)C[C@@H](C)C2=NCCN3C(=O)O[C@@]1(C)[C@H]3[C@H]2C | 3.68 | 23.7 (≈ 24.5 µM) | 4.8 (≈ 4.97 µM) | 0.897 (≈ 0.928 µM) | 21.9 | 2.81 | – | – | 4.83 | > 10 | 1.19 (≈ 1.24 µM) | – | > 4 | > 5.3
– | – | – | – | – | O=C(CCCCCCC(=O)Nc1ccccc1)NO [VORINOSTAT] | – | 51.7 (≈ 196 µM) | – | – | – | – | – | – | – | – | – | – | – | –

Structure (SMILES) | IC50 [1] [nM] | IC50 (Histone deacetylase 8) [nM] | IC50 (Histone deacetylase [3]) [nM] | IC50 (Histone deacetylase [10]) [nM] | IC90 (Leishmania donovani [11]) | Activity (MCF7) [µM] | IC90 (Leishmania donovani [2]; Leishmania donovani, 72 h) [µg/mL] | IC50 (Leishmania donovani [2]; [12]) [µg/mL] | IC50 (Plasmodium falciparum [4]) [µg/mL] | Ratio IC50 [5] | Activity (A549) [µM] | selectivity ratio ([6]; Vero cells) | selectivity ratio ([7]; Vero cells) | Activity (DU-145) [µM] | Activity [8] [µM] | IC50 (Plasmodium falciparum [9]) [µg/mL] | IC50 (Leishmania donovani [2]) | selectivity ratio ([6]; vero) | selectivity ratio ([7]; vero)
CC[C@H]1OC(=O)[C@H](C)C(=O)[C@H](C)[C@@H](O[C@@H]2O[C@H](C)C[C@H](N(C)Cc3ccc(-c4cn(CCCCCCCC(=O)NO)nn4)cc3)[C@H]2O)[C@](C)(OC)C[C@@H](C)C2=NCCN3C(=O)O[C@@]1(C)[C@H]3[C@H]2C | 1710 | 580 | 104.2 | 40 | – | 1.35 | 35.8 (≈ 38.2 µM) | 19.7 (≈ 21 µM) | 1.47 (≈ 1.57 µM) | – | 1.64 | – | – | 3.7 | > 10 | 1.32 (≈ 1.4 µM) | – | > 3.6 | > 3.3
